Source: ChEMBL document CHEMBL1144849, “Latrunculin A and its C-17-O-carbamates inhibit prostate tumor cell invasion and HIF-1 activation in breast tumor cells” (J Nat Prod, 2008)
Activity calls are given as the source filed them. The calls are words filed in the database; no cut-off is given here.

Tests used:
T47D = experiment: Cell viability in human T47D cells at 30 uM by SRB method; format: functional
In short: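 T47D cells in DMEM/F12 with 10% FCS plated at 30,000/well and left overnight at 37 °C. Compound added, 30 min preincubation, then 16 h (or 48 h) treatment at 37 °C, hypoxic (1% O2) or normoxic.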

[1] = molecular target: T1, Hypoxia inducible factors; HIF-1-alpha, HIF-2-alpha (Homo sapiens, UniProt Q16665+Q99814); experiment: Inhibition of hypoxia-induced HIF1 activation in human T47D cells at 30 uM by cell based reporter gene assay
In short: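 Transfected T47D luciferase reporter assay. Compound-treated cells exposed to hypoxia (5% CO2/1% O2/94% N2), normoxia, or 10 μM 1,10-phenanthroline as hypoxia mimetic, then luciferase activity read. Constitutive pGL3 control reporter run alongside.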

PC-3M [2] = experiment: Antimetastatic activity in human PC3M cells expressing calcitonin assessed as decreased cell disaggregation by spheroid disaggregation assay; format: functional, cell-based
In short: (§1)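 Spheroids grown from PC-3M-CT+ single-cell suspension (5×10^4/mL, serum-free RPMI 1640) on low-attachment plates rocked at 37 °C for 2 days, reaching 150–300 μm (~4×10^4 cells). One spheroid per ECM-coated well in serum-free medium, t=0 set at 1 h after plating. Photographed, cultured 48 h at 37 °C, fixed, Diff-Quik stained, migration diameter measured by micrometer minus initial diameter. Reported as percent increase in surface area.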

PC-3M [3] = experiment: Antimetastatic activity in human PC3M cells expressing calcitonin assessed as decreased cell migration by spheroid disaggregation assay; format: functional, cell-based; in short: as §1
[4] = Antimetastatic activity in human PC3M cells expressing calcitonin assessed as decreased cell disaggregation at 500 nM by spheroid disaggregation assay relative to control; format: functional, PC-3M
In short: (§2)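 Single PC-3M-CT+ spheroids (150–300 μm, ~4×10⁴ cells, grown 2 days on a rocking shaker in serum-free RPMI) placed on ECM-coated wells in serum-free medium. t = 0 set 1 h after plating. Cultured 48 h at 37 °C, then fixed and Diff-Quik stained. Migration diameter measured by micrometer minus initial spheroid diameter. Reported as average percent increase in surface area.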

PC-3M [5] = experiment: Antimetastatic activity in human PC3M cells expressing calcitonin assessed as inhibition calcitonin-induced reorganization of actin fibers at 50 nM by Matrigel barrier assay; format: functional, cell-based
[6] = molecular target: T1, Hypoxia inducible factors; HIF-1-alpha, HIF-2-alpha; experiment: Inhibition of 1,10-phenanthroline-induced HIF1 activation in human T47D cells by cell based reporter gene assay
In short: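 T47D cells transfected with an HIF-1 luciferase reporter, treated with compound and stimulated with 10 μM 1,10-phenanthroline as a hypoxia mimetic. Luciferase activity measured.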

[7] = Antimetastatic activity in human PC3M cells expressing calcitonin assessed as decreased cell migration at 500 nM by spheroid disintegration assay relative to control; format: functional, PC-3M; in short: as §2
PC-3M [8] = experiment: Antimetastatic activity in human PC3M cells expressing calcitonin assessed as shrinkage of actin fibers at 50 nM by Matrigel barrier assay; format: functional, cell-based
PC-3M [9] = experiment: Antimetastatic activity in human PC3M cells expressing calcitonin assessed as inhibition of invasion at 100 nM by Matrigel barrier assay; format: functional, cell-based
In short: (§3)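 PC-3M-CT+ cells serum-starved 24 h, then 25×10³ cells seeded in the upper insert of Matrigel invasion chambers. Lower chamber held 90% basal RPMI plus 10% conditioned medium from cells expressing active Gαs. After 24 h, non-invaders were removed and the insert underside stained with Diff Quick. Cells counted in ≥6 fields at 100×, corrected for growth rate. Triplicate, repeated twice, mean ± SEM.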

[10] = molecular target: T1, Hypoxia inducible factors; HIF-1-alpha, HIF-2-alpha; experiment: Inhibition of hypoxia-induced HIF1 activation in human T47D cells by cell based reporter gene assay
In short: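 T47D cells transfected with an HIF-1 luciferase reporter, treated with compound and exposed to hypoxia (5% CO₂/1% O₂/94% N₂) versus normoxia (5% CO₂/95% air). Luciferase activity measured.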

[11] = Cytotoxicity against human PC3M cells; format: functional, PC-3M
PC-3M [12] = experiment: Antimetastatic activity in human PC3M cells expressing calcitonin assessed as inhibition calcitonin-induced invasion at 100 nM by Matrigel barrier assay; format: functional, cell-based; in short: as §3

SMILES | Activity (T47D) [%] | inhibition [1] [%] | Activity (PC-3M [2]) | Activity (PC-3M [3]) | Fold change [4] | Activity (PC-3M [5]) | IC50 [6] [µM] | Fold change [7] | Activity (PC-3M [8]) | Activity (PC-3M [9]) | IC50 [10] [µM] | Activity [11] [nM] | Activity (PC-3M [12])
C/C1=C/C(=O)O[C@@H]2C[C@@H](CC[C@H](C)/C=C\C=C\CC1)O[C@@](OC(=O)NCCCl)([C@@H]1CSC(=O)N1)C2 | <20 | < 50 | inactive | inactive |  |  |  |  |  |  |  |  | 
C/C1=C/C(=O)O[C@@H]2C[C@@H](CC[C@H](C)/C=C\C=C\CC1)O[C@@](OC(=O)Nc1ccccc1)([C@@H]1CSC(=O)N1)C2 | <20 | < 50 | Dose-dependent effect | Dose-dependent effect |  |  |  |  |  |  |  |  | 
C/C1=C/C(=O)O[C@@H]2C[C@@H](CC[C@H](C)/C=C\C=C\CC1)O[C@@](O)([C@@H]1CSC(=O)N1)C2 [LATRUNCULIN A] | <20 |  |  |  | 3 | Active | 25 | 3 | Active | Active | 6.7 | 500 | Active
C/C1=C/C(=O)O[C@@H]2C[C@@H](CC[C@H](C)/C=C\C=C\CC1)O[C@@](OC(=O)NCCBr)([C@@H]1CSC(=O)N1)C2 | <20 | < 50 | inactive | inactive |  |  |  |  |  |  |  |  | 
C/C1=C/C(=O)O[C@@H]2C[C@@H](CC[C@H](C)/C=C\C=C\CC1)O[C@@](OC(=O)NCCCCl)([C@@H]1CSC(=O)N1)C2 | <20 | < 50 | Dose-dependent effect | Dose-dependent effect |  |  |  |  |  |  |  |  | 
C/C1=C/C(=O)O[C@@H]2C[C@@H](CC[C@H](C)/C=C\C=C\CC1)O[C@@](OC(=O)NCc1ccccc1)([C@@H]1CSC(=O)N1)C2 | <20 |  | Dose-dependent effect | Dose-dependent effect |  |  |  |  |  |  | 29 |  | 
